Experimental data published in ChEMBL document CHEMBL1149657, “Benzylamine histamine H(3) antagonists and serotonin reuptake inhibitors” (Bioorg Med Chem Lett, 2007).

Tested on: not listed separately
Test: Drug level in rat brain at 10 mg/kg, po after 3 hrs
Assay type: ADME, organism-based
Set-up: dose 10 mg/kg, route oral
Details: read-out: Drug uptake

SMILES | concentration at 3 h [nM]
CNCc1cc(C#CCCN2CCOCC2)ccc1Oc1ccc(Cl)cc1 | 1700
CNCc1cc(C#CCCN2CCOCC2)ccc1Oc1cccc(F)c1 | 1420
CNCc1cc(C#CCCN2CCOCC2)ccc1Oc1ccc(C(F)(F)F)cc1 | 4650
CNCc1cc(C#CCCN2CCOCC2)ccc1Oc1ccc(Cl)c(C(F)(F)F)c1 | 1860
CNCc1cc(C#CCCN2CCSCC2)ccc1Oc1ccc(SC)cc1 | 360
CNCc1cc(C#CCCN(C)C2CC2)ccc1Oc1ccc(SC)cc1 | 220
CNCc1cc(C#CCCN2CCC(F)CC2)ccc1Oc1ccc(SC)cc1 | 63
CNCc1cc(C#CCCN2CCOCC2)ccc1Oc1cccc(Cl)c1 | 5130
CNCc1cc(C#CCCN2CCOCC2)ccc1Oc1ccc(F)cc1Cl | 440
CNCc1cc(C#CCCNC2CC2)ccc1Oc1ccc(SC)cc1 | 320

Tested on: not listed separately
Test: Plasma concentration in rat at 10 mg/kg, po after 6 hrs
Assay type: ADME, organism-based
Set-up: dose 10 mg/kg, route oral
Details: not given

SMILES | concentration at 6 h [nM]
CNCc1cc(C#CCCN2CCOCC2)ccc1Oc1ccc(Cl)cc1 | 28
CNCc1cc(C#CCCN2CCOCC2)ccc1Oc1cccc(F)c1 | 48
CNCc1cc(C#CCCN2CCOCC2)ccc1Oc1ccc(C(F)(F)F)cc1 | 150
CNCc1cc(C#CCCN2CCOCC2)ccc1Oc1ccc(Cl)c(C(F)(F)F)c1 | 110
CNCc1cc(C#CCCN2CCSCC2)ccc1Oc1ccc(SC)cc1 | 250
CNCc1cc(C#CCCN(C)C2CC2)ccc1Oc1ccc(SC)cc1 | 12
CNCc1cc(C#CCCN2CCC(F)CC2)ccc1Oc1ccc(SC)cc1 | 10
CNCc1cc(C#CCCN2CCOCC2)ccc1Oc1cccc(Cl)c1 | 270
CNCc1cc(C#CCCN2CCOCC2)ccc1Oc1ccc(F)cc1Cl | 8
CNCc1cc(C#CCCNC2CC2)ccc1Oc1ccc(SC)cc1 | 27

Target: Sodium-dependent dopamine transporter (Homo sapiens, UniProt Q01959)
Test: Binding affinity to human DAT
Details: not given
Method in brief: (§1)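 Human NET and DAT Ki values from one experiment run in triplicate.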

Sequence of Sodium-dependent dopamine transporter (Q01959 whole entry): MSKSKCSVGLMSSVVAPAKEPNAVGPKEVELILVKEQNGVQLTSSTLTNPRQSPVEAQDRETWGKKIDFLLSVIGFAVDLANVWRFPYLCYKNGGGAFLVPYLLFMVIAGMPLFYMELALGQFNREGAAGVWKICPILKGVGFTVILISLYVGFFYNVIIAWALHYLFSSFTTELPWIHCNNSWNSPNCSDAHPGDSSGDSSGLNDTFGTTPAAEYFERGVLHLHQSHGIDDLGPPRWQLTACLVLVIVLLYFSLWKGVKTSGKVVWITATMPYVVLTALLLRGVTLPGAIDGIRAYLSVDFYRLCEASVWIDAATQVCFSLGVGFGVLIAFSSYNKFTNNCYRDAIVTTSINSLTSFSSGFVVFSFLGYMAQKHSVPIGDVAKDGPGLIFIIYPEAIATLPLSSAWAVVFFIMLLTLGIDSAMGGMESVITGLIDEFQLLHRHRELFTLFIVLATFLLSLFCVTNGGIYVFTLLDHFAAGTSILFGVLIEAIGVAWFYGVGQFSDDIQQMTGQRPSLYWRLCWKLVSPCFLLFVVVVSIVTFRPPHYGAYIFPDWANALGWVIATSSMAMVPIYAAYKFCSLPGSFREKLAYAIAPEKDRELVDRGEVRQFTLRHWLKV

SMILES | Ki [nM]
CNCc1cc(C#CCCN2CCOCC2)ccc1Oc1ccc(SC)cc1 | 700
CNCc1cc(C#CCCN(C)C2CC2)ccc1Oc1ccc(SC)cc1 | 400
CNCc1cc(C#CCCN2CCC(F)CC2)ccc1Oc1ccc(SC)cc1 | 190
CNCc1cc(C#CCCN2CCOCC2)ccc1Oc1ccc(SC)c(C)c1 | 1000

Tested on: not listed separately
Test: Drug level in rat brain at 10 mg/kg, po after 1 hr
Assay type: ADME, organism-based
Set-up: dose 10 mg/kg, route oral
Details: read-out: Drug uptake

SMILES | concentration at 1 h [nM]
CNCc1cc(C#CCCN2CCOCC2)ccc1Oc1ccc(Cl)cc1 | 1380
CNCc1cc(C#CCCN2CCOCC2)ccc1Oc1cccc(F)c1 | 820
CNCc1cc(C#CCCN2CCOCC2)ccc1Oc1ccc(C(F)(F)F)cc1 | 1770
CNCc1cc(C#CCCN2CCOCC2)ccc1Oc1ccc(Cl)c(C(F)(F)F)c1 | 370
CNCc1cc(C#CCCN2CCSCC2)ccc1Oc1ccc(SC)cc1 | 87
CNCc1cc(C#CCCN(C)C2CC2)ccc1Oc1ccc(SC)cc1 | 200
CNCc1cc(C#CCCN2CCC(F)CC2)ccc1Oc1ccc(SC)cc1 | 44
CNCc1cc(C#CCCN2CCOCC2)ccc1Oc1cccc(Cl)c1 | 2370
CNCc1cc(C#CCCN2CCOCC2)ccc1Oc1ccc(F)cc1Cl | 270
CNCc1cc(C#CCCNC2CC2)ccc1Oc1ccc(SC)cc1 | 120

Tested on: not listed separately
Test: Drug level in rat brain at 10 mg/kg, po after 6 hrs
Assay type: ADME, organism-based
Set-up: dose 10 mg/kg, route oral
Details: read-out: Drug uptake

SMILES | concentration at 6 h [nM]
CNCc1cc(C#CCCN2CCOCC2)ccc1Oc1ccc(Cl)cc1 | 1660
CNCc1cc(C#CCCN2CCOCC2)ccc1Oc1cccc(F)c1 | 1870
CNCc1cc(C#CCCN2CCOCC2)ccc1Oc1ccc(C(F)(F)F)cc1 | 5400
CNCc1cc(C#CCCN2CCOCC2)ccc1Oc1ccc(Cl)c(C(F)(F)F)c1 | 3560
CNCc1cc(C#CCCN2CCSCC2)ccc1Oc1ccc(SC)cc1 | 10
CNCc1cc(C#CCCN(C)C2CC2)ccc1Oc1ccc(SC)cc1 | 240
CNCc1cc(C#CCCN2CCC(F)CC2)ccc1Oc1ccc(SC)cc1 | 130
CNCc1cc(C#CCCN2CCOCC2)ccc1Oc1cccc(Cl)c1 | 10100
CNCc1cc(C#CCCN2CCOCC2)ccc1Oc1ccc(F)cc1Cl | 400
CNCc1cc(C#CCCNC2CC2)ccc1Oc1ccc(SC)cc1 | 520

Target: Sodium-dependent serotonin transporter (Rattus norvegicus, UniProt P31652)
Test: Binding affinity to rat SERT
Details: not given

Sequence of Sodium-dependent serotonin transporter (Rattus norvegicus, UniProt P31652) (P31652 whole entry): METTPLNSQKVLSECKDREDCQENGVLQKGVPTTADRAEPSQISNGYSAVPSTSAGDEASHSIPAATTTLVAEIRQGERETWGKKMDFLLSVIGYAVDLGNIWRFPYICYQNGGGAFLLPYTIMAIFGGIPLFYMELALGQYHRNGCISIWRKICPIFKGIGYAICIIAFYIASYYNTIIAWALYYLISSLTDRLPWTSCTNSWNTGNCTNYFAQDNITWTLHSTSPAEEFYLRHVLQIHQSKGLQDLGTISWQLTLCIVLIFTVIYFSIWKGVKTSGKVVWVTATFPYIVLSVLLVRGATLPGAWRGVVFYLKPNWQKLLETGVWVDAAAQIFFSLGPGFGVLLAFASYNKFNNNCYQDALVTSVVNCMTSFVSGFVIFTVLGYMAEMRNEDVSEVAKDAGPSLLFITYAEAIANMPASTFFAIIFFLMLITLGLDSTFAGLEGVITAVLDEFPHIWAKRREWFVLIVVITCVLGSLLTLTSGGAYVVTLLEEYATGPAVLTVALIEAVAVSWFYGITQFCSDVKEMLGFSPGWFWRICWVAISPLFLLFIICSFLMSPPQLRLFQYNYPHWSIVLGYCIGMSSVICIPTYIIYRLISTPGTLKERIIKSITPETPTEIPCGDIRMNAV

SMILES | Ki [nM]
CNCc1cc(Br)ccc1Oc1ccc(SC)cc1 | 0.5

Target: Histamine H3 receptor (Homo sapiens, UniProt Q9Y5N1)
Test: Binding affinity to human histamine H3 receptor
Details: not given

Sequence of Histamine H3 receptor (Q9Y5N1 whole entry): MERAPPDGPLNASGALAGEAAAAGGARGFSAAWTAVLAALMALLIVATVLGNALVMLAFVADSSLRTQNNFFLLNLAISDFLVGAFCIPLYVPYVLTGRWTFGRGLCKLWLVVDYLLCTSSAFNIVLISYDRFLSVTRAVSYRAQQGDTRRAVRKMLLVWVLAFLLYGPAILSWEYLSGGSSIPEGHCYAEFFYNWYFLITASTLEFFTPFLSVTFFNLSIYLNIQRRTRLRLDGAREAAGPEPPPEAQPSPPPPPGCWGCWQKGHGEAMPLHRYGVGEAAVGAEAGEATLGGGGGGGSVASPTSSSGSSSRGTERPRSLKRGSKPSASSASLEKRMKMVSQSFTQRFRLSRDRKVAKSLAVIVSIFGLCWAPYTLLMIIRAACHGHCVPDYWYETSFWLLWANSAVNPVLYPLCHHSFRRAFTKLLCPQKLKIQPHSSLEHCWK

SMILES | Ki [nM]
CCN(CC)CCCOc1cc2c(cn1)C(c1ccc(Cl)c(Cl)c1)CN(C)C2 (stereo not given) | 7
CNCc1cc(Br)ccc1Oc1ccc(SC)cc1 | 9000

Target: Sodium-dependent serotonin transporter (Homo sapiens, UniProt P31645)
Test: Binding affinity to human SERT
Details: not given

Sequence of Sodium-dependent serotonin transporter (Homo sapiens, UniProt P31645) (P31645 whole entry): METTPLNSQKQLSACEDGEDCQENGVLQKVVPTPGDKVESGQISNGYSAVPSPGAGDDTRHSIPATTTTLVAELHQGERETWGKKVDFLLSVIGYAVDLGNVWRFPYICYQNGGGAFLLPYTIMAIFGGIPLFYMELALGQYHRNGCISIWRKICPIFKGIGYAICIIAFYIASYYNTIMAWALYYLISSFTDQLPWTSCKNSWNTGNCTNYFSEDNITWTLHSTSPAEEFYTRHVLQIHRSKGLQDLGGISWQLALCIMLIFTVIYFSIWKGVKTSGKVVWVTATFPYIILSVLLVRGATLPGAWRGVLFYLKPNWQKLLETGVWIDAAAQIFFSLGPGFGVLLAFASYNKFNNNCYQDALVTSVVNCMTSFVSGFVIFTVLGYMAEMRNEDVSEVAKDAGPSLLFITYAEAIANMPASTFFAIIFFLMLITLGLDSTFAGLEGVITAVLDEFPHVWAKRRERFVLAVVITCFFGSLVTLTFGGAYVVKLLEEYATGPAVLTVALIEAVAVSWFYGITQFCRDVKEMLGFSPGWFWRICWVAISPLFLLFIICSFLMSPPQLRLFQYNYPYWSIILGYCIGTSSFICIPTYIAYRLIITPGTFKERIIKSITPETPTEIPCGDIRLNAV

SMILES | Ki [nM]
COc1ccc([C@@H]2CN(C)Cc3cc(OCCCN4CCC(F)CC4)ccc32)cc1 | 2.7
CCN(CC)CCCOc1cc2c(cn1)C(c1ccc(Cl)c(Cl)c1)CN(C)C2 (stereo not given) | 26
CNCc1cc(C#CCCN2CCNC(=O)C2)ccc1Oc1ccc(SC)cc1 | 1.3
CNCc1cc(Br)ccc1Oc1ccc(SC)cc1 | 1.7

Tested on: not listed separately
Test: Plasma concentration in rat at 10 mg/kg, po after 1 hr
Assay type: ADME, organism-based
Set-up: dose 10 mg/kg, route oral
Details: not given

SMILES | concentration at 1 h [nM]
CNCc1cc(C#CCCN2CCOCC2)ccc1Oc1ccc(Cl)cc1 | 68
CNCc1cc(C#CCCN2CCOCC2)ccc1Oc1cccc(F)c1 | 110
CNCc1cc(C#CCCN2CCOCC2)ccc1Oc1ccc(C(F)(F)F)cc1 | 240
CNCc1cc(C#CCCN2CCOCC2)ccc1Oc1ccc(Cl)c(C(F)(F)F)c1 | 53
CNCc1cc(C#CCCN2CCSCC2)ccc1Oc1ccc(SC)cc1 | 45
CNCc1cc(C#CCCN(C)C2CC2)ccc1Oc1ccc(SC)cc1 | 39
CNCc1cc(C#CCCN2CCC(F)CC2)ccc1Oc1ccc(SC)cc1 | 23
CNCc1cc(C#CCCN2CCOCC2)ccc1Oc1cccc(Cl)c1 | 180
CNCc1cc(C#CCCN2CCOCC2)ccc1Oc1ccc(F)cc1Cl | 30
CNCc1cc(C#CCCNC2CC2)ccc1Oc1ccc(SC)cc1 | 17

Target: Sodium-dependent noradrenaline transporter (Homo sapiens, UniProt P23975)
Test: Binding affinity to human NET
Details: not given
Method in brief: as §1

Sequence of Sodium-dependent noradrenaline transporter (P23975 whole entry): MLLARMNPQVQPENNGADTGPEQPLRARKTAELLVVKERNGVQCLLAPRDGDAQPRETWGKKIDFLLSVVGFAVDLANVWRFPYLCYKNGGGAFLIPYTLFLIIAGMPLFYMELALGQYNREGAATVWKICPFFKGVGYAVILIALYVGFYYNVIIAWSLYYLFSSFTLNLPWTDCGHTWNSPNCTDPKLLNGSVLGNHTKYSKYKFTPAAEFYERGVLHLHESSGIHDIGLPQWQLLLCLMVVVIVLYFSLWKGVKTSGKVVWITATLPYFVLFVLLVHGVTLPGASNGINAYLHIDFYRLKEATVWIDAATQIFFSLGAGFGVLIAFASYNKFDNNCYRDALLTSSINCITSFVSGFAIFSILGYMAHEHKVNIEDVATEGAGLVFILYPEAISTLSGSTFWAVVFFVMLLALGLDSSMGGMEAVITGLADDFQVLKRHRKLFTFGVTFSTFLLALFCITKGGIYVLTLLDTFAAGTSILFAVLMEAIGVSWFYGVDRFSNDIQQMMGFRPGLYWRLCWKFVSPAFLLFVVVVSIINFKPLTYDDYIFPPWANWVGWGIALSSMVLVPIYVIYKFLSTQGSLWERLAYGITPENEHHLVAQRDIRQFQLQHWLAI

SMILES | Ki [nM]
CNCc1cc(C#CCCN2CCOCC2)ccc1Oc1ccc(SC)cc1 | 290
CNCc1cc(C#CCCN(C)C2CC2)ccc1Oc1ccc(SC)cc1 | 250
CNCc1cc(C#CCCN2CCC(F)CC2)ccc1Oc1ccc(SC)cc1 | 96
CNCc1cc(C#CCCN2CCOCC2)ccc1Oc1ccc(SC)c(C)c1 | 240

Tested on: not listed separately
Test: Plasma concentration in rat at 10 mg/kg, po after 3 hrs
Assay type: ADME, organism-based
Set-up: dose 10 mg/kg, route oral
Details: not given

SMILES | concentration at 3 h [nM]
CNCc1cc(C#CCCN2CCOCC2)ccc1Oc1ccc(Cl)cc1 | 40
CNCc1cc(C#CCCN2CCOCC2)ccc1Oc1cccc(F)c1 | 91
CNCc1cc(C#CCCN2CCOCC2)ccc1Oc1ccc(C(F)(F)F)cc1 | 310
CNCc1cc(C#CCCN2CCOCC2)ccc1Oc1ccc(Cl)c(C(F)(F)F)c1 | 120
CNCc1cc(C#CCCN2CCSCC2)ccc1Oc1ccc(SC)cc1 | 360
CNCc1cc(C#CCCN(C)C2CC2)ccc1Oc1ccc(SC)cc1 | 24
CNCc1cc(C#CCCN2CCC(F)CC2)ccc1Oc1ccc(SC)cc1 | 8
CNCc1cc(C#CCCN2CCOCC2)ccc1Oc1cccc(Cl)c1 | 230
CNCc1cc(C#CCCN2CCOCC2)ccc1Oc1ccc(F)cc1Cl | 18
CNCc1cc(C#CCCNC2CC2)ccc1Oc1ccc(SC)cc1 | 32
